ChEMBL document CHEMBL4609978, “Synthesis and evaluation of 2'-dihalo ribonucleotide prodrugs with activity against hepatitis C virus” (Bioorg Med Chem, 2020)

Legend:
Hepatitis C virus [1] = assay: Antiviral activity against HCV genotype 1a H77 infected in human HuH7 replicon cells assessed as inhibition of viral replication after 3 days by luciferase reporter gene assay; type: functional, organism-based, Hepacivirus hominis; details: subtype 1a H77, Huh-7, 72 h
Method in brief: (§1)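 Stable subgenomic replicon cell lines (genotype 1a-H77 or 1b-Con1) carrying a luciferase reporter; compounds added in DMEM with 5% FBS, cells incubated 3 days with or without compound, then lysed and luciferase activity read; EC50 from nonlinear regression fit to 4-parameter logistic equation.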

Hepatitis C virus [2] = assay: Antiviral activity against HCV genotype 1b Con1 infected in human HuH7 replicon cells assessed as inhibition of viral replication after 3 days by luciferase reporter gene assay; type: functional, organism-based, Hepacivirus hominis; details: subtype 1b Con1, Huh-7, 72 h; method in brief: as §1
[3] = Cytotoxicity against human HuH7 cells assessed as reduction in cell viability; type: cell-based, Huh-7; details: read-out: TD50 (the source's name)
[4] = Intrinsic clearance in dog hepatocytes; type: ADME, cell-based, Canis lupus familiaris, Hepatocyte; details: read-out: CLH (converted)
[5] = Aqueous solubility of compound in pH 7.4 phosphate buffer; type: physicochemical
[6] = Stability in human plasma assessed as parent compound remaining after 4 hrs; type: ADME, cell-free; details: read-out: Stability
Method in brief: (§2)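 Prodrug incubated 4 h at 37 °C in dog or human plasma; result given as percent parent remaining.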

[7] = Prodrug conversion in Beagle dog liver assessed as nucleotide triphosphate level at 5 mg/kg, po co-dosed with 5 mg/kg sofosbuvir measured after 4 hrs by LC-MS/MS analysis; type: ADME, organism-based, Canis lupus familiaris; details: in vivo
Method in brief: (§3)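 Beagle dogs (3 per time point) given single oral prodrug 5 mg/kg in EtOH:PEG-400:Phosal 53 MCT (10:30:60, w/w), cassette-dosed with sofosbuvir 5 mg/kg as internal standard; liver biopsies at 4 or 24 h, flash frozen, triphosphate measured by LC-MS/MS.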

[8] = Prodrug conversion in Beagle dog liver assessed as nucleotide triphosphate level at 5 mg/kg, po co-dosed with 5 mg/kg sofosbuvir measured after 24 hrs by LC-MS/MS analysis; type: ADME, organism-based, Canis lupus familiaris; details: in vivo; method in brief: as §3
[9] = Prodrug conversion in Beagle dog liver assessed as nucleotide triphosphate level at 5 mg/kg, po administered as single dose measured after 4 hrs by LC-MS/MS analysis; type: ADME, organism-based, Canis lupus familiaris; details: in vivo
Hepatitis C virus [10] = assay: Antiviral activity against HCV genotype 1b Con1 over expressing CES1 infected in human HuH7 replicon cells assessed as inhibition of viral replication after 3 days by luciferase reporter gene assay; type: functional, organism-based, Hepacivirus hominis; details: subtype 1b Con1, Huh-7, 72 h
[11] = Unbound drug level in dog plasma; type: ADME, cell-free, Canis lupus familiaris
[12] = Stability in dog plasma assessed as parent compound remaining after 4 hrs; type: ADME, cell-free, Canis lupus familiaris; details: read-out: Stability; method in brief: as §2
[13] = Unbound drug level in human plasma; type: ADME, cell-free
[14] = Prodrug conversion in human primary hepatocytes assessed as nucleotide triphosphate level at 100 uM incubated for 4 hrs and followed by compound washout for 20 hrs and measured following 24 hrs incubation period by LC-MS/MS analysis; type: ADME, cell-based, Hepatocyte
Method in brief: (§4)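 Cryopreserved primary human hepatocytes plated ~55,000 viable cells/well on collagen, medium changed after 4–6 h to Williams E maintenance medium with Geltrex 0.35 mg/mL, overnight at 37 °C; prodrug 100 µM for 4 h, then washed; second plate held a further 20 h drug-free; cells washed with ice-cold HBSS, triphosphate measured by LC-MS/MS at 4 or 24 h.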

[15] = Distribution coefficient, logD of compound by HT-LCMS analysis; type: physicochemical; details: octanol/water
[16] = Prodrug conversion in Beagle dog liver assessed as nucleotide triphosphate level at 5 mg/kg, po administered as single dose measured after 24 hrs by LC-MS/MS analysis; type: ADME, organism-based, Canis lupus familiaris; details: in vivo
[17] = Prodrug conversion in human primary hepatocytes assessed as nucleotide triphosphate level at 100 uM incubated for 4 hrs followed by compound wash-out for 20 hrs and measured following 4 hrs incubation period by LC-MS/MS analysis; type: ADME, cell-based, Hepatocyte; method in brief: as §4
Hepatitis C virus [18] = assay: Antiviral activity against HCV genotype 3a expressing NS5B S282T mutant infected in human HuH7 replicon cells assessed as inhibition of viral replication after 4 days by luciferase reporter gene based assay; type: functional, organism-based, Hepacivirus hominis; details: subtype 3a, Huh-7, 96 h
Hepatitis C virus [19] = assay: Antiviral activity against HCV genotype 6a expressing wild type NS5B infected in human HuH7 replicon cells assessed as inhibition of viral replication after 4 days by luciferase reporter gene based assay; type: functional, organism-based, Hepacivirus hominis; details: subtype 6a, Huh-7, 96 h
Hepatitis C virus [20] = assay: Antiviral activity against HCV genotype 1b Con1 expressing wild type NS5B infected in human HuH7 replicon cells assessed as inhibition of viral replication after 4 days by luciferase reporter gene based assay; type: functional, organism-based, Hepacivirus hominis; details: subtype 1b Con1, Huh-7, 96 h
Hepatitis C virus [21] = assay: Antiviral activity against HCV genotype 2a expressing NS5B S282T mutant infected in human HuH7 replicon cells assessed as inhibition of viral replication after 4 days by luciferase reporter gene based assay; type: functional, organism-based, Hepacivirus hominis; details: subtype 2a, Huh-7, 96 h
Hepatitis C virus [22] = assay: Antiviral activity against HCV genotype 3a expressing wild type NS5B infected in human HuH7 replicon cells assessed as inhibition of viral replication after 4 days by luciferase reporter gene based assay; type: functional, organism-based, Hepacivirus hominis; details: subtype 3a, Huh-7, 96 h
Hepatitis C virus [23] = assay: Antiviral activity against HCV genotype 4a expressing wild type NS5B infected in human HuH7 replicon cells assessed as inhibition of viral replication after 4 days by luciferase reporter gene based assay; type: functional, organism-based, Hepacivirus hominis; details: subtype 4a, Huh-7, 96 h
Hepatitis C virus [24] = assay: Antiviral activity against HCV genotype 2a expressing wild type NS5B infected in human HuH7 replicon cells assessed as inhibition of viral replication after 4 days by luciferase reporter gene based assay; type: functional, organism-based, Hepacivirus hominis; details: subtype 2a, Huh-7, 96 h
Hepatitis C virus [25] = assay: Antiviral activity against HCV genotype 1b Con1 expressing NS5B S282T mutant infected in human HuH7 replicon cells assessed as inhibition of viral replication after 4 days by luciferase reporter gene based assay; type: functional, organism-based, Hepacivirus hominis; details: subtype 1b Con1, Huh-7, 96 h
Hepatitis C virus [26] = assay: Potency index, ratio of sofosbuvir EC50 to compound EC50 for HCV genotype 1a H77 infected in human HuH7 replicon cells assessed as inhibition of viral replication after 3 days by luciferase reporter gene assay; type: functional, Hepacivirus hominis, subtype 1a H77, Huh-7
Method in brief: (§5)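 Stable subgenomic luciferase-reporter replicon Huh-7 lines, genotype 1a-H77 or 1b-Con1. Test compound and sofosbuvir comparator each run in DMEM with 5% FBS for 3 days. Cells lysed and luciferase activity read. EC50 obtained by nonlinear regression to a 4-parameter logistic equation. Index is sofosbuvir EC50 divided by compound EC50, both from this assay.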

Hepatitis C virus [27] = assay: Potency index, ratio of sofosbuvir EC50 to compound EC50 for HCV genotype 1b Con1 infected in human HuH7 replicon cells assessed as inhibition of viral replication after 3 days by luciferase reporter gene assay; type: functional, Hepacivirus hominis, subtype 1b Con1, Huh-7; method in brief: as §5

CC(C)OC(=O)[C@H](C)N[P@](=O)(OC[C@H]1O[C@@H](n2ccc(=O)[nH]c2=O)[C@](C)(Cl)[C@@H]1O)Oc1ccccc1
EC50 (Hepatitis C virus [1]): 139 nM
EC50 (Hepatitis C virus [2]): 167 nM
CC50 [3]: > 100 µM

CC(C)OC(=O)[C@H](C)N[P@](=O)(OC[C@H]1O[C@@H](n2ccc(=O)[nH]c2=O)C(Br)(Br)[C@@H]1O)Oc1ccccc1
EC50 (Hepatitis C virus [1]): 408 nM
EC50 (Hepatitis C virus [2]): 522 nM
CC50 [3]: > 100 µM

CC(C)OC(=O)C(C)(C)NP(=O)(OC[C@H]1O[C@@H](n2ccc(=O)[nH]c2=O)[C@](Cl)(Br)[C@@H]1O)Oc1ccccc1 (stereo partly drawn)
EC50 (Hepatitis C virus [1]): 1090 nM
CLint scaled [4]: 133 mL/min/kg
EC50 (Hepatitis C virus [2]): 1380 nM
solubility [5]: > 200 µM
remaining at 4 h [6]: 100%
Drug metabolism [7]: 4.2 µM
Drug metabolism [8]: 3.43 µM
Drug metabolism [9]: 0.713 µM
EC50 (Hepatitis C virus [10]): 162 nM
fraction unbound [11]: 0.13
remaining at 4 h [12]: 100%
fraction unbound [13]: 0.193
Drug metabolism [14]: 40 µM
logD [15]: 3.3
Drug metabolism [16]: 0.244 µM
Drug metabolism [17]: 157 µM

CC(C)OC(=O)[C@H](C)N[P@](=O)(OC[C@H]1O[C@@H](n2ccc(=O)[nH]c2=O)[C@@](C)(F)[C@@H]1O)Oc1ccccc1
EC50 (Hepatitis C virus [1]): > 10000 nM
EC50 (Hepatitis C virus [2]): > 10000 nM
CC50 [3]: > 32 µM

CC(C)OC(=O)[C@H](C)N[P@](=O)(OC[C@H]1O[C@@H](n2ccc(=O)[nH]c2=O)[C@](Cl)(Br)[C@@H]1O)Oc1ccccc1
EC50 (Hepatitis C virus [1]): 114 nM
EC50 (Hepatitis C virus [18]): 142 nM
CLint scaled [4]: 113 mL/min/kg
EC50 (Hepatitis C virus [2]): 147 nM
EC50 (Hepatitis C virus [19]): 22.7 nM
Drug metabolism [7]: 1.59 µM
EC50 (Hepatitis C virus [20]): 30.4 nM
Drug metabolism [8]: 1.02 µM
EC50 (Hepatitis C virus [21]): 262 nM
Drug metabolism [9]: 0.088 µM
EC50 (Hepatitis C virus [22]): 31.4 nM
CC50 [3]: 80 µM
EC50 (Hepatitis C virus [23]): 29.9 nM
EC50 (Hepatitis C virus [24]): 188 nM
fraction unbound [11]: 0.213
fraction unbound [13]: 0.113
Drug metabolism [14]: 22 µM
Drug metabolism [16]: 0.049 µM
EC50 (Hepatitis C virus [25]): 161 nM
Drug metabolism [17]: 110 µM

CC(C)OC(=O)[C@H](C)N[P@](=O)(OC[C@H]1O[C@@H](n2ccc(=O)[nH]c2=O)C(Cl)(Cl)[C@@H]1O)Oc1ccccc1
EC50 (Hepatitis C virus [1]): 43 nM
Ratio EC50 (Hepatitis C virus [26]): 3 - 4
Ratio EC50 (Hepatitis C virus [27]): 3 - 4
EC50 (Hepatitis C virus [2]): 48 nM
CC50 [3]: > 100 µM

CC(C)OC(=O)[C@H](C)N[P@](=O)(OC[C@H]1O[C@@H](n2ccc(=O)[nH]c2=O)[C@@](F)(Cl)[C@@H]1O)Oc1ccccc1
EC50 (Hepatitis C virus [1]): 53 nM
Ratio EC50 (Hepatitis C virus [26]): 3 - 4
Ratio EC50 (Hepatitis C virus [27]): 3 - 4
EC50 (Hepatitis C virus [2]): 61 nM
CC50 [3]: 11 µM

CC(C)OC(=O)[C@H](C)N[P@@](=O)(OC[C@H]1O[C@@H](n2ccc(=O)[nH]c2=O)[C@](Cl)(Br)[C@@H]1O)Oc1ccccc1
EC50 (Hepatitis C virus [1]): 412 nM
EC50 (Hepatitis C virus [2]): 515 nM
solubility [5]: > 200 µM
Drug metabolism [7]: 1.76 µM
Drug metabolism [8]: 1.26 µM
Drug metabolism [9]: 0.143 µM
EC50 (Hepatitis C virus [10]): 218 nM
Drug metabolism [14]: 24 µM
logD [15]: 3.21
Drug metabolism [16]: 0.036 µM
Drug metabolism [17]: 102 µM

CC(C)OC(=O)[C@H](C)N[P@](=O)(OC[C@H]1O[C@@H](n2ccc(=O)[nH]c2=O)C(F)(F)[C@@H]1O)Oc1ccccc1
EC50 (Hepatitis C virus [1]): 226 nM
EC50 (Hepatitis C virus [2]): 286 nM
CC50 [3]: 0.384 µM

CC(C)OC(=O)[C@H](C)N[P@](=O)(OC[C@H]1O[C@@H](n2ccc(=O)[nH]c2=O)[C@](F)(Br)[C@@H]1O)Oc1ccccc1
EC50 (Hepatitis C virus [1]): 3030 nM
EC50 (Hepatitis C virus [2]): 2500 nM
CC50 [3]: 26.5 µM

CC(C)OC(=O)[C@H](C)N[P@](=O)(OC[C@H]1O[C@@H](n2ccc(=O)[nH]c2=O)[C@@](Cl)(Br)[C@@H]1O)Oc1ccccc1
EC50 (Hepatitis C virus [1]): 200 nM
EC50 (Hepatitis C virus [2]): 258 nM
CC50 [3]: > 100 µM

CC(C)OC(=O)[C@H](C)N[P@](=O)(OC[C@H]1O[C@@H](n2ccc(=O)[nH]c2=O)C(C)(C)C1O)Oc1ccccc1 (single isomer, unassigned)
EC50 (Hepatitis C virus [1]): 5630 nM
EC50 (Hepatitis C virus [2]): 4750 nM
CC50 [3]: 31.6 µM

CC(C)OC(=O)[C@H](C)N[P@](=O)(OC[C@H]1O[C@@H](n2ccc(=O)[nH]c2=O)[C@](C)(F)[C@@H]1O)Oc1ccccc1 [SOFOSBUVIR]
EC50 (Hepatitis C virus [1]): 155 to 168 nM
EC50 (Hepatitis C virus [18]): 330 nM
CLint scaled [4]: 40 mL/min/kg
EC50 (Hepatitis C virus [2]): 188 to 230 nM
solubility [5]: > 200 µM
EC50 (Hepatitis C virus [19]): 86.7 nM
remaining at 4 h [6]: 96%
EC50 (Hepatitis C virus [20]): 62 nM
EC50 (Hepatitis C virus [21]): 1000 nM
EC50 (Hepatitis C virus [22]): 75.1 nM
CC50 [3]: > 100 µM
EC50 (Hepatitis C virus [23]): 78.5 nM
EC50 (Hepatitis C virus [10]): 53 nM
EC50 (Hepatitis C virus [24]): 681 nM
fraction unbound [11]: 0.323
remaining at 4 h [12]: 93%
Fu [13]: 0.563
Drug metabolism [14]: 122 µM
EC50 (Hepatitis C virus [25]): 638 nM
Drug metabolism [17]: 97 µM
